Measured values from ChEMBL document CHEMBL3352355, “Synthesis of novel polysubstituted (2SR,4RS)-2-heteroaryltetrahydro-1,4-epoxy-1-benzazepines and cis-2-heteroaryl-4-hydroxytetrahydro-1H-1-benzazepines as antiparasitic agents” (Eur J Med Chem, 2014).

Experiments:
Trypanosoma cruzi [1] = assay: Antiparasitic activity against epimastigote stage of Trypanosoma cruzi infected in Vero cells assessed as parasite growth inhibition […] by hemocytometery; type: functional, organism-based
Summary of the method: (§1)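 Exponential-phase T. cruzi Sylvio X10 epimastigotes (LIT medium with hiFCS) or L. (L.) infantum MHOM/BR/74/PP75 promastigotes (RPMI 1640, hemin, HEPES, 10% hiFCS) were exposed to threefold serial dilutions (0.3–300 µg/mL) for 72 h at 28 °C. Viable parasites were counted by hemocytometer with 0.25% eosin yellow. IC50 came from sigmoidal regression, given as mean ± SD.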

[2] = Selectivity index, ratio of CC50 for African green monkey Vero cells to IC50 for epimastigote stage of Trypanosoma cruzi; type: functional
Summary of the method: (§2)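 Selectivity index was calculated as CC50 in Vero (T. cruzi) or THP-1 (L. infantum) cells divided by parasite IC50. Both values came from 72 h mammalian-cell MTT assays and the parasite assays; SI ≥ 3 was defined as parasite-selective.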

Trypanosoma cruzi [3] = assay: Antiparasitic activity against amastigote stage of Trypanosoma cruzi infected in Vero cells assessed as parasite growth inhibition after 24 hrs by hemocytometery; type: functional, organism-based
Summary of the method: (§3)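 Host cells were Vero for T. cruzi (infected with tissue-derived trypomastigotes) and THP-1 (PMA-transformed, 10 ng/mL) for L. (L.) infantum (infected with late-phase promastigotes), at 1:10 cell:parasite for 24 h. Serial dilutions were given as two doses, the second on day 3 with a medium change. Read-out was % infected cells on methanol-fixed, Giemsa-stained slides (300 cells). IC50 came from sigmoidal regression; experiments in duplicate, concentrations in triplicate.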

[4] = Selectivity index, ratio of CC50 for African green monkey Vero cells to IC50 for amastigote stage of Trypanosoma cruzi; type: functional; summary of the method: as §2
Leishmania infantum [5] = assay: Antiparasitic activity against amastigote stage of Leishmania infantum infected in THP1 cells assessed as parasite growth inhibition after 24 hrs by hemocytometery; type: functional, organism-based, THP-1; summary of the method: as §3
[6] = Cytotoxicity against African green monkey Vero cells; type: cell-based; conditions: chlorocebus sabaeus
Summary of the method: (§4)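 Vero monolayers or THP-1 cells (made adherent with 10 ng/mL PMA), in RPMI 1640 with 10% hiFCS, were exposed to compound (0.3–300 µg/mL) for 72 h at 37 °C, 5% CO2. Viability was measured by MTT, with formazan dissolved in DMSO and read at 580 nm. % cytotoxicity was calculated against untreated cells; CC50 came from sigmoidal regression, given as mean ± SD.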

[7] = Selectivity index, ratio of CC50 for human THP1 cells to IC50 for promastigote stage of Leishmania infantum; type: functional, THP-1; summary of the method: as §2
[8] = Cytotoxicity against human THP1 cells; type: cell-based; conditions: THP-1 cells; summary of the method: as §4
Leishmania infantum [9] = assay: Antiparasitic activity against promastigote stage of Leishmania infantum assessed as parasite growth inhibition after 72 hrs by hemocytometery
Leishmania infantum [10] = assay: Antiparasitic activity against promastigote stage of Leishmania infantum infected in THP1 cells assessed as parasite growth inhibition […] by hemocytometery; type: functional, organism-based; conditions: THP-1; summary of the method: as §1
[11] = Selectivity index, ratio of CC50 for human THP1 cells to IC50 for amastigote stage of Leishmania infantum; type: functional, THP-1; summary of the method: as §2
[12] = Trypanosoma cruzi, Vero, 24 h, read-out: IC50
[13] = Leishmania infantum, THP-1, 24 h, read-out: IC50

Compound | IC50 (Trypanosoma cruzi [1]) | IC50 (Trypanosoma cruzi [3]; [12]) | Selectivity Index [2] | Selectivity Index [4] | IC50 (Leishmania infantum [5]; [13]) | CC50 [6] | Selectivity Index [7] | CC50 [8] | IC50 (Leishmania infantum [9]) | IC50 (Leishmania infantum [10]) | IC50 (Trypanosoma cruzi [3]; vero) | IC50 (Leishmania infantum [5]; thp-1) | Selectivity Index [11]
Cc1ccsc1[C@@H]1C[C@H](O)Cc2cc(F)ccc2N1 (relative stereo) | 45.9 µM | > 120 µM | 5.3 | – | > 120 µM | 243 µM | 28.9 | 1810 µM | – | 62.5 µM | – | – | –
Cc1ccc([C@@H]2C[C@H](O)Cc3cc(Cl)ccc3N2)o1 (relative stereo) | 61.8 µM | 323 µM | 4.9 | 0.93 | > 361 µM | 300 µM | >9.9 | > 1080 µM | – | 110 µM | – | – | –
Cc1ccc([C@@H]2C[C@H](O)Cc3cc(F)ccc3N2)o1 (relative stereo) | 115 µM | > 383 µM | 7.2 | – | > 383 µM | 823 µM | >8.1 | > 1150 µM | – | 141 µM | – | – | –
Cc1ccc([C@@H]2C[C@H](O)Cc3cc(OC(F)(F)F)ccc3N2)o1 (relative stereo) | 42.7 µM | > 102 µM | 1.9 | – | > 102 µM | 82.1 µM | 9.7 | 124 µM | – | 12.8 µM | – | – | –
C[C@@H]1[C@H](O)[C@@H](C)/C=C/C=C/C=C/C=C/C=C/C=C/C=C/[C@H](O[C@@H]2O[C@H](C)[C@@H](O)[C@H](N)[C@@H]2O)C[C@@H]2O[C@](O)(C[C@@H](O)C[C@@H](O)[C@H](O)CC[C@@H](O)C[C@@H](O)CC(=O)O[C@H]1C)C[C@H](O)[C@H]2C(=O)O [AMPHOTERICIN B] | – | – | – | – | 0.01 µM | – | 927.5 | 29.7 µM | 0.03 µM | – | – | – | 456.6

The next lines start with results.

IC50 (Trypanosoma cruzi [1]) | IC50 (Trypanosoma cruzi [3]; [12]) | Compound | Selectivity Index [2] | Selectivity Index [4] | IC50 (Leishmania infantum [5]; [13]) | CC50 [6] | Selectivity Index [7] | CC50 [8] | IC50 (Leishmania infantum [9]) | IC50 (Leishmania infantum [10]) | IC50 (Trypanosoma cruzi [3]; vero) | IC50 (Leishmania infantum [5]; thp-1) | Selectivity Index [11]
47.9 µM | 41.5 µM | Cc1ccsc1[C@@H]1C[C@H](O)Cc2cc(Cl)ccc2N1 (relative stereo) | 4.2 | 4.8 | > 341 µM | 200 µM | 2.5 | 181 µM | 72.9 µM | – | – | – | –
164 µM | 123 µM | Cc1ccc([C@@H]2C[C@H](O)Cc3cc(F)ccc3N2)s1 (relative stereo) | 4.9 | 6.53 | > 120 µM | 801 µM | 18.5 | 312 µM | – | 16.9 µM | – | – | –
65.7 µM | – | Cc1ccc([C@@H]2C[C@H](O)Cc3cc(OC(F)(F)F)ccc3N2)s1 (relative stereo) | 0.4 | – | – | 23.9 µM | 8.6 | 98 µM | – | 11.3 µM | ND(toxic) | ND(toxic) | –
10.7 µM | – | Cc1ccsc1[C@@H]1C[C@H](O)Cc2cc(OC(F)(F)F)ccc2N1 (relative stereo) | 2.5 | – | > 97.1 µM | 26.7 µM | 5.5 | 89.7 µM | – | 16.4 µM | ND(toxic) | – | –
884 µM | > 436 µM | O[C@@H]1Cc2ccccc2N[C@H](c2ccco2)C1 (relative stereo) | >1.5 | – | > 436 µM | > 1310 µM | 0.3 | 236 µM | – | 696 µM | – | – | –
120 µM | > 411 µM | Cc1ccc([C@@H]2C[C@H](O)Cc3ccccc3N2)o1 (relative stereo) | 3.1 | – | > 411 µM | 370 µM | 1.4 | 262 µM | – | 189 µM | – | – | –
606 µM | > 106 µM | O[C@@H]1Cc2cc(OC(F)(F)F)ccc2N[C@H](c2ccco2)C1 (relative stereo) | 0.3 | – | > 106 µM | 166 µM | 2.9 | 134 µM | – | 45.9 µM | – | – | –
